Screening data (PubChem BioAssay)
A selection: hits, their analogues and other compounds. The true share with any hit is near 1.4%.
IDE inh: inhibitors of human insulin-degrading enzyme in cells | HEK cells, FAbetaB cleavage, fluorescence polarization | 320,000 tested, 0.41% active | inhibition, % at 5.59 µM | AID 434962 | P14735;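 active = percent inhibition above the average of all tested compounds plus 3 SD, set per screening campaign, cut at about 16% in these data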;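 note: IDE supplied by intact live HEK cells; FP after avidin binding of uncleaved biotin substrate so inhibition keeps polarization high; 0% = DMSO wells and 100% = 60 µM reference IDE inhibitor Ii1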
Target sequence (P14735 whole entry, looked up): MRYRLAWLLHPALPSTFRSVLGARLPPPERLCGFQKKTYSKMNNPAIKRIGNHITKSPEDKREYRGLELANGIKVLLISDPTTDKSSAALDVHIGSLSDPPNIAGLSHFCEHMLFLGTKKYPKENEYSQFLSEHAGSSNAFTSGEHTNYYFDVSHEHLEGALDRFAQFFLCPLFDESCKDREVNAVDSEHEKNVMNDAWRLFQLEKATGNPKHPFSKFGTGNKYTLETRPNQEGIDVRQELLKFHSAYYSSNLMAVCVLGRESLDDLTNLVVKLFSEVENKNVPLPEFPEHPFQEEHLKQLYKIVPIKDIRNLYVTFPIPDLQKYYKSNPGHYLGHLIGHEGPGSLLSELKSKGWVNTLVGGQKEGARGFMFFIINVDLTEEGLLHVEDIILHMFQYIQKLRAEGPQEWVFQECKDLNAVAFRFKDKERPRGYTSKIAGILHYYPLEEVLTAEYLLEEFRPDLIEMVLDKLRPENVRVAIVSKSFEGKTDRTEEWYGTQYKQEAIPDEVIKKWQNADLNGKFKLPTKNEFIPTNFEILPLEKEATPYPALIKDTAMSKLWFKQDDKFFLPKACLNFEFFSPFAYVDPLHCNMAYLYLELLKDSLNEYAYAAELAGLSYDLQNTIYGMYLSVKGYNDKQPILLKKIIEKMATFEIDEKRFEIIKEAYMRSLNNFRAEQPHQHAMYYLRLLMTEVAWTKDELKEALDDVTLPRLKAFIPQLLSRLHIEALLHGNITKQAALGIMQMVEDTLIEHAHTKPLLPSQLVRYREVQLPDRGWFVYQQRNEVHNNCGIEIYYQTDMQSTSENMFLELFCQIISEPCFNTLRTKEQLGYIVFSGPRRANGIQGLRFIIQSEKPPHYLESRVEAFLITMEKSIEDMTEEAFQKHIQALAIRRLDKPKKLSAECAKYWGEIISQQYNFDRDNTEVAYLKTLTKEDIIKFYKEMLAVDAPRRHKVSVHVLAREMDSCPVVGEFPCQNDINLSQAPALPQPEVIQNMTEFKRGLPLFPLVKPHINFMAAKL
TPT1 inhibitor: C. albicans TPT1 enzyme inhibition; AID 1962; inhibition, % at 5 µM; recombinant caTPT1, FP RNA substrate dephosphorylation; 300,000 tested, 0.81% active;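 active = inhibition above the mean of all tested compounds plus 3 SD, set per screening campaign, cut at about 24% in these data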;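 note: plate controls were DMSO alone for no effect and ferristatin control at 100 nM for full effect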
HNF4A DNA FP: change in binding of human HNF4 alpha to DNA | P41235 | 360,000 tested, 0.3% active | HNF4a-FITC DNA binding, fluorescence polarization, 1 h | AID 1224865 | activity change, % at 10 µM; in the data active = activity change above about 30%, passing the limit was not always enough
CSN deneddyl inh: blocks human CSN-mediated cullin deneddylation; Q92905; Purified CSN, SCF-Nedd8-OG deneddylation, fluorescence polarization; inhibition, % at 12.5 µM; 360,000 tested, 0.38% active; AID 651999;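 active = pattern-corrected inhibition above about 35%, with an unprinted fluorescence ratio check between 0.5 and 1.5, limit read from the data, passing the limit was not always enough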;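 note: 0% = enzyme with substrate and 100% = substrate without enzyme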
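Detection – fluorescence polarization · System – HEK293T-derived human Csn5 enzyme · Controls – substrate-only high control, full reaction low control · Timing – 90 min, room temperature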
IDE cell activ: boosts human insulin-degrading enzyme activity in HEK cells. FAbeta-B cleavage, fluorescence polarization; 0% vehicle, 100% cell-free pure enzyme wells. activation, % at 5.96 µM. 340,000 tested, 0.073% active;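 active = activation above the mean of all tested compounds plus 3 SD, set per screening campaign, cut at about 17% in these data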
TPT1 inh confirm: confirmation of Candida albicans TPT1 inhibitors; recombinant caTPT1, fluorescence polarization, RNase T1 coupled; AID 2149; shares compounds with TPT1 inhibitor; 2,400 tested, 74% active; inhibition, % at 5 µM;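 active = inhibition above the primary screen limit, the mean inhibition of all tested compounds plus 3 SD, cut at about 25% in these data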
RNase T1 inh: counter-screen for TPT1 inhibitors: inhibitors of Aspergillus oryzae RNase T1; shares compounds with TPT1 inhibitor; RNase T1 cleavage, fluorescence polarization, 1536-well; inhibition, % at 5 µM; 2,400 tested, 83% active;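 active = inhibition above the solvent-only control well mean plus 3 SD, limit set per screening run, cut at about 23% in these data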;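 note: plate controls were DMSO wells with enzyme for no effect and wells without RNase T1 for full effect; inhibitors block cleavage so intact labeled substrate keeps polarization high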
IDE cell inh cf: cellular human IDE inhibition, confirmation. shares compounds with IDE inh. HEK cells, FAbetaB cleavage, fluorescence polarization. inhibition, % at 5.59 µM. 1,200 tested, 51% active;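 active = mean inhibition across triplicate wells above the cutoff set by the earlier primary insulin-degrading enzyme screen, cut at about 16% in these data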;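 note: 0% = DMSO wells and 100% = 60 µM reference IDE inhibitor Ii1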
HEK cytotox: counter-screen for IDE inhibitors: cytotoxicity in HEK cells | shares compounds with IDE inh | HEK293 cytotoxicity, ATP luminescence | inhibition, % at 5.59 µM | 1,200 tested, 28% active | AID 449730; in the data active = inhibition above about 22%;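 note: 0% = vehicle wells and 100% = reference cytotoxic drug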
CSN deneddyl val: validation of inhibitors of human CSN-mediated cullin deneddylation. inhibition, % at 16.6 µM. 540 tested, 62% active. shares compounds with CSN deneddyl inh. Csn5 deneddylation of SCF-Nedd8OG, fluorescence polarization, 90 min; in the data active = inhibition above about 50%;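 note: 0% = DMSO with enzyme and 100% = no enzyme wells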
MMP-2 counter: MMP-2 (human) inhibition, counter-screen for CSN hits | shares compounds with CSN deneddyl inh | recombinant MMP-2, FRET substrate fluorescence, 60 min | inhibition, % at 16.6 µM | 540 tested, 33% active;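 active = corrected plate-normalized z-score of 5 or more, or -5 or less, or inhibition of 15% or more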;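 note: plate controls were DMSO wells with enzyme for no effect and buffer wells lacking MMP-2 for full effect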
Thrombin counter: blocks bovine thrombin in a CSN deneddylation counter-screen | inhibition, % at 16.6 µM | shares compounds with CSN deneddyl inh | 540 tested, 49% active | bovine thrombin cleavage of Ub4-pepOG, fluorescence polarization;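 active = inhibition at or above a set limit, with a fluorescence interference ratio between 0.5 and a set maximum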
Active calls of the source: *; . = no result shown.

SMILES	IDE inh	TPT1 inhibitor	HNF4A DNA FP	CSN deneddyl inh	IDE cell activ	TPT1 inh confirm	RNase T1 inh	CSN deneddyl val	MMP-2 counter	Thrombin counter	others
C=CCN1C(=O)/C(=C\C=C2\N(C)c3ccccc3C2(C)C)SC1=S	2	116*	108	72*	-10	120*	115*	117*	-35*	-54
N#Cc1ccc(/C=C/C(=O)c2ccco2)cc1	-6	-1	2	3	-2	.	.	.	.	.
O=C(NCC[C@@H]1CC[C@@H](NS(=O)(=O)Cc2ccccc2)[C@@H](CO)O1)C1CC1	.	.	-2	0	.	.	.	.	.	.
CN(C)c1ccc(/C=C(/C(=O)c2ccc(Cl)cc2Cl)n2cncn2)cc1	141*	121*	92*	79*	-146	132*	131*	93*	-23*	70*	IDE cell inh cf=162*;HEK cytotox=28*
CCN(CC)c1ccc(-c2sc(Nc3ccccc3)n[n+]2-c2ccc(F)cc2)cc1	2	95*	148	65*	-7	120*	117*	146*	6	-29
O=C(O)CC(C(=O)O)N1C(=O)/C(=C/C=C/c2ccco2)SC1=S (stereo not drawn)	1	67*	-41	48*	-5	29*	36*	38	34*	49*
Cc1cccc(SC2CCN(C(=O)C3CCC(=O)N(C4CC4)C3)CC2)c1 (stereo not drawn)	5	-1	1	-3	4	.	.	.	.	.
CCCN(CCC)CC(O)Cn1cc(/C=C/C(=O)c2cccs2)c2ccccc21 (stereo not drawn)	7	61*	19	42*	-3	64*	72*	71*	-2	35*
CCc1ccc(C(=O)Nc2ccc(OC)c(S(=O)(=O)N3CCOCC3)c2)cc1	-2	2	-2	-4	2	.	.	.	.	.
COC1=CC(=Cc2c(N)n3nc(CC(=O)N4CCCCC4)sc3nc2=O)C=C(OC)C1=O	41*	31*	38*	78*	-79	112*	110*	34	-11	74*	IDE cell inh cf=26*;HEK cytotox=5
CCOc1ccc(N(CC(=O)Nc2c(C)cc(C)cc2C)C2=NC3CS(=O)(=O)CC3S2)cc1 (stereo not drawn)	.	.	3	-2	.	.	.	.	.	.
COC(=O)CN1C(=S)N(c2ccc(OC)cc2)C(=O)/C1=C/c1ccc(N2CCOCC2)cc1	16	151*	61*	36*	-5	116*	123*	175*	-22	14
O=C1OC2(CCCCC2)OC(=O)C1=CNc1ccc2c(c1)OCO2	5	-4	2	7	0	.	.	.	.	.
COc1cccc(CNC(=O)[C@@H]2CCCN2C(=O)[C@H]2CCCCN2C(=O)OC(C)(C)C)c1	.	.	0	-4	.	.	.	.	.	.
CCOC(=O)C1=CN(Cc2ccco2)S(=O)(=O)NC1c1ccc(C(F)(F)F)cc1 (stereo not drawn)	.	.	1	-2	1	.	.	.	.	.
Cc1ccc2c(nc3s/c(=C\c4ccc(-c5ccccc5C(=O)O)o4)c(=O)n32)c1C	2	116*	83	102*	-5	138*	130*	-27	-27	18
Cc1ccc(-n2cccc2/C=C2/C(=N)N3C(=NC2=O)SN=C3S(C)(=O)=O)cc1Cl	-4	32*	25	59*	4	35*	48*	0	9	39*
